# Assay results taken from article PMC4207554 (Drug Design, Development and Therapy, 2014).
# Legend:
# [1] = tested on: bone marrow polychromatic erythrocytes; conditions: 15 mg/kg, similar experiment conditions; cited from earlier work
# H22 mouse hepatoma cells = test: H22 hepatoma xenograft model; type: in vivo, Kun Ming (KM) mice
# Summary of the method: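 Kun Ming mice (eight/group) received 2×10^5 H22 hepatoma cells sc in the right armpit. Test compound (5, 15, 45 mg/kg) or adriamycin (2 mg/kg) in HS-15/N,N-dimethylformamide (1:1 v/v) was injected ip. Mice were weighed twice weekly and killed by cervical dislocation, and tumors were weighed. Inhibition (%) = (mean control tumor weight − mean treated)/mean control × 100.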
# [2] = tested on: BEL-7402 human hepatoma cells; test: BEL-7402 human hepatoma xenograft model; type: in vivo, nude mice
# [3] = cited from earlier work
structure (smiles),measurement,setting,value
"COc1cccc2c1C(=O)c1c(O)c3c(c(O)c1C2=O)C[C@@](O)(C(=O)CO)C[C@@H]3O[C@H]1C[C@H](N)[C@H](O)[C@H](C)O1 [ADM, adriamycin]",induction of micronuclei,[1],induce large amounts of micronuclei
same,inhibitory rate of cancer growth,H22 mouse hepatoma cells; 2 mg/kg ip,51.9%
same,influence on body weights of mice,H22 mouse hepatoma cells; H22-bearing mice,much more loss of body weight
same,inhibition of body weight of mice,H22 mouse hepatoma cells; H22 xenografts,25.1%
same,inhibitory rate,"[2]; 2 mg/kg ip, BEL-7402 xenografts",73.5%
same,inhibition of body weight of mice,[2]; BEL7402 xenografts,33.3%
same,changes in body weights versus vehicle group,"[2]; BEL-7402 xenografts, 3 weeks",significantly reduced
same,bioavailability after oral administration,[3],poor bioavailability
